Here are results for two compounds from PubChem BioAssay AID624079 (The Scripps Research Institute Molecular Screening Center, 2012).

The target of this experiment is metallo-beta-lactamase VIM-2 (Pseudomonas aeruginosa). Kind of experiment: inhibition of VIM-2 nitrocefin cleavage – biochemical, absorbance, probe candidates and analogs, late-stage follow-up (AID 624079). The note with it: purified VIM-2, nitrocefin hydrolysis, epi-absorbance. In outline: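 Measure: four-parameter IC50 from OD-converted fluorescence. Assay system: purified VIM-2 metallo-beta-lactamase enzyme, Pseudomonas aeruginosa target. Quantity: 0.132 nM enzyme. Probe or stimulus: nitrocefin at 60 µM. Times: 15 min preincubation, 25 min nitrocefin hydrolysis, 25 °C, EDTA stop. Detection: Plate-fluorescence quench, ex 480 nm, em 530 nm. Replication: triplicates.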

Values joined by “and” are separate entries in the source; they are usually repeats but may differ in a detail not shown here. Equal entries are not always repeated.

The term IC50 denotes the point on the concentration scale where inhibition reaches its midpoint.

Turning to `CN1CCN(NC(=O)CN2C(=O)/C(=C/c3c(Cl)ccc(Cl)c3Cl)SC2=S)CC1`, the IC50 was 0.548 µM. Take `CN1CCN(NC(=O)CN2C(=O)/C(=C/c3c(Cl)cccc3Cl)SC2=S)CC1`: the IC50 was 3.98 µM and 4.55 µM.
